Experimental data reported in ChEMBL document CHEMBL3351489, “Design, synthesis, and structure-activity relationships of a series of novel N-aryl-2-phenylcyclopropanecarboxamide that are potent and orally active orexin receptor antagonists” (Bioorg Med Chem, 2014).
≈ marks a conversion by molar mass, not a printed value. Calls of active or inactive are those of the source. The rule behind the calls is not given here.

Tests used:
[1] = system: Mus musculus; test: Induction of non-REM sleep in C57BL/6NCrlCrlj mouse at 100 mg/kg up to 3 hrs by EEG/EMG analysis; format: functional, organism-based; parameters: dose 100 mg/kg
Summary of the method: (§1)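 Oral dosing immediately before lights out, vehicle 10% Cremophor EL, 5% DMSO in saline (n = 7 per group). EEG/EMG amplified, filtered (50 Hz line), sampled at 128 Hz. Recordings were scored automatically in 10-s epochs as wakefulness, non-REM or REM sleep and checked by a blinded observer. Minutes were summed over 3 h from dosing relative to vehicle, with one-way ANOVA and Dunnett test.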

[2] = system: Mus musculus; test: Induction of sleep in C57BL/6NCrlCrlj mouse assessed as reduction in wakefulness time at 100 mg/kg up to 3 hrs by EEG/EMG analysis; format: functional, organism-based; parameters: dose 100 mg/kg; summary of the method: as §1
[3] = molecular target: T1, Orexin/Hypocretin receptor type 1 (Homo sapiens, UniProt O43613); test: Displacement of [125I]-Orexin A from human OX1R expressed in CHO cells after 30 mins by topcount analysis; format: cell-based
T1 sequence (O43613 whole entry): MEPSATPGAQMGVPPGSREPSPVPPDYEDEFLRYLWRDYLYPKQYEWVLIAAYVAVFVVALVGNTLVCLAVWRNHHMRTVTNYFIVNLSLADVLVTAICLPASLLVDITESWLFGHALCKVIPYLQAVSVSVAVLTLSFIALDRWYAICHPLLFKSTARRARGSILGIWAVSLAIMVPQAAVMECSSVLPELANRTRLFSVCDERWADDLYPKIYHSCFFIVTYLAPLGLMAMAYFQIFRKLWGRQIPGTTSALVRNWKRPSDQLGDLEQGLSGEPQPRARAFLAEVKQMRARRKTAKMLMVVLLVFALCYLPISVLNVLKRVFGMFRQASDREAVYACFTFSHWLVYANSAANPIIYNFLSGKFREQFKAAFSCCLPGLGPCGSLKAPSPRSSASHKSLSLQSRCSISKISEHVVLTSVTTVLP
Summary of the method: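 Membranes from CHO cells expressing human OX1R, […] per well, in 25 mM HEPES pH 7.5 with MgCl2, CaCl2, 0.5% BSA, sodium azide, Tween 20; incubated with [125I]-orexin A 30 min at rt on scintillation plate, washed, counted. Nonspecific binding with excess unlabelled orexin A; % inhibition from DPM; mean of 3 wells, single measurement.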

[4] = molecular target: T2, Orexin receptor type 2 (Homo sapiens, UniProt O43614); test: Displacement of [125I]-Orexin A from human OX2R expressed in CHO cells after 30 mins by topcount analysis; format: cell-based
T2 sequence (O43614 whole entry): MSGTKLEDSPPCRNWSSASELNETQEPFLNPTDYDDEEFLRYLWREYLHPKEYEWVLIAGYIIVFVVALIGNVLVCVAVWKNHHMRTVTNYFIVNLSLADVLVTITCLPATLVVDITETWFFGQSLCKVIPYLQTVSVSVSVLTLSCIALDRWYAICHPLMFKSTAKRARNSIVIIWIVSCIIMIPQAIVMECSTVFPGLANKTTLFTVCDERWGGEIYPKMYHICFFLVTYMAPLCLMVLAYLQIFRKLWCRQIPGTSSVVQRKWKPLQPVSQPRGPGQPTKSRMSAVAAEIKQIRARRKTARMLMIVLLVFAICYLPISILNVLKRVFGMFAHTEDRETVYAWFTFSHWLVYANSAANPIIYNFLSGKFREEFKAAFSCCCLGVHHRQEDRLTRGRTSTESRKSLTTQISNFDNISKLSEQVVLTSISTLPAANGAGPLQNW

[5] = Ratio of efflux ratio of permeability in pig LLC-MDR1 cells to efflux ratio of permeability in pig LLC-PK1 cells; format: ADME, cell-based, Sus scrofa
Summary of the method: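 LLC-PK1 and MDR1-transfected LLC-PK1 cells grown 5 days on porous inserts (5% CO2, 37 °C). Monolayers preincubated 2 h in HBSS with 10 mM HEPES; compound added apical or basal, 2 h at 37 °C. Receiver side sampled, quantified by LC/MS; Papp from permeated amount, time, initial concentration and membrane area.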

[6] = Aqueous solubility of the compound in PBS at pH 7.4 after 15 mins by HPLC method; format: physicochemical
[7] = Drug uptake in CSF of C57BL/6N mouse at 100 mg/kg, po after 1 hr; format: ADME, organism-based, Cerebrospinal fluid; parameters: dose 100 mg/kg, route oral; settings: read-out: Drug uptake
Summary of the method: (§2)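 Male C57BL/6N mice given single oral 100 mg/kg (suspension in 0.5% methylcellulose, or saline/Cremophor EL/DMSO 85:10:5). At 1 or 3 h, CSF taken from cisterna magna under pentobarbital, then aortic blood for plasma. Samples protein-precipitated with methanol/acetonitrile plus propranolol internal standard; LC/MS/MS in positive MRM mode, 1/x²-weighted calibration; mean ± SEM.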

[8] = Plasma concentration in C57BL/6N mouse at 100 mg/kg, po after 1 hr; format: ADME, organism-based; parameters: dose 100 mg/kg, route oral; summary of the method: as §2
[9] = Plasma concentration in C57BL/6N mouse at 100 mg/kg, po after 3 hrs; format: ADME, organism-based; parameters: dose 100 mg/kg, route oral; summary of the method: as §2
[10] = Drug uptake in CSF of C57BL/6N mouse at 100 mg/kg, po after 3 hrs; format: ADME, organism-based, Cerebrospinal fluid; parameters: dose 100 mg/kg, route oral; settings: read-out: Drug uptake; summary of the method: as §2
[11] = system: Mus musculus; test: Induction of sleep in po dosed C57BL/6NCrlCrlj mouse assessed as reduction in wakefulness time up to 3 hrs by EEG/EMG analysis; format: functional, organism-based
Summary of the method: (§3)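 Mice with EEG/EMG recording dosed orally (30 or 100 mg/kg, vehicle 10% Cremophor EL, 5% DMSO in saline; n = 7) immediately before lights out. Signals sampled at 128 Hz, 50 Hz filtered; 10-s epochs auto-scored as wake, non-REM or REM, then checked by a blinded observer. Minutes summed hourly and over 3 h; one-way ANOVA with Dunnett versus vehicle.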

[12] = system: Mus musculus; test: Reduction in locomotor activity in ddY mouse model at 100 mg/kg, po after 1 hr; format: functional, organism-based; parameters: dose 100 mg/kg
Summary of the method: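 Male ddY mice kept on 12-h light/dark cycle; oral 10, 30 or 100 mg/kg (DMSO stock diluted twentyfold in 10% Cremophor EL/saline), n = 8 per dose, vehicle n = 16. Ambulation counted as infrared beam breaks in an open-field box over 1 h after dosing; mean ± SEM, one-way ANOVA with Dunnett versus vehicle.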

[13] = system: Mus musculus; test: Induction of REM sleep in C57BL/6NCrlCrlj mouse at 30 to 100 mg/kg, po up to 3 hrs by EEG/EMG analysis; format: functional, organism-based; summary of the method: as §3
[14] = system: Mus musculus; test: Induction of non-REM sleep in po dosed C57BL/6NCrlCrlj mouse up to 3 hrs by EEG/EMG analysis; format: functional, organism-based; summary of the method: as §3

| SMILES | Ki [3] | Ki [4] | Ratio [5] | solubility at 0.25 h [6] | also measured |
| --- | --- | --- | --- | --- | --- |
| Cc1ccc(-c2nc3ccc(C)cn3c2CC(=O)N(C)C)cc1 |  |  |  |  | Activity [1]: Active; Activity [2]: Active |
| COc1ccc(OC[C@@]2(c3ccccc3)C[C@H]2C(=O)Nc2ccncc2)cc1OC | 1420 nM | 85 nM | 4.9 |  |  |
| COc1ccc(OC[C@@]2(c3ccccc3)C[C@H]2C(=O)Nc2cc(C#N)ccn2)cc1OC | 103 nM | 34 nM | 1 | 10 µM (≈ 4.29 µg/mL) |  |
| COc1ccc(OC[C@@]2(c3ccccc3)C[C@H]2C(=O)Nc2ccccn2)cc1 | 5540 nM | 588 nM |  |  |  |
| COc1ccc(OC[C@@]2(c3ccccc3)C[C@H]2CNc2ccccc2)cc1OC | 4160 nM | 4230 nM |  |  |  |
| COc1ccc(OC[C@@]2(c3ccccc3)C[C@H]2C(=O)Nc2nc(C)cs2)cc1OC | 832 nM | 14 nM | 1.5 | 11 µM (≈ 4.67 µg/mL) |  |
| COc1ccc(OCC2(c3ccccc3)CC2C(=O)Nc2ccc(C#N)cn2)cc1OC (single isomer, unassigned; (-)) [listing 1 of 2 here] | 106 nM | 5 nM | 1.1 | 15 µM (≈ 6.44 µg/mL) | concentration at 1 h [7]: 245 nM; concentration at 1 h [8]: 9900 nM; concentration at 3 h [9]: 3740 nM; concentration at 3 h [10]: 94 nM |
| COc1ccc(OCC2(c3ccccc3)CC2C(=O)Nc2ccc(C#N)cn2)cc1OC (single isomer, unassigned; (-)) [listing 2 of 2 here] |  |  |  |  | Activity [11]: Dose-dependent effect; Activity [12]: Active; Activity [13]: inactive; Activity [14]: Dose-dependent effect |
| COc1ccc(OC[C@@]2(c3ccccc3)C[C@H]2C(=O)Nc2ccc(C#N)cn2)cc1OC (racemic) | 123 nM | 14 nM | 1.1 | 22 µM (≈ 9.45 µg/mL) |  |
| COc1ccc(OCC2(c3ccccc3)CC2C(=O)Nc2ccc(C#N)cn2)cc1OC (single isomer, unassigned; (+)) | > 2000 nM | > 2000 nM |  |  |  |
| COc1ccc(OC[C@@]2(c3ccccc3)C[C@H]2C(=O)NC2CCCCC2)cc1OC | 2990 nM | 7850 nM |  |  |  |
| Cc1nc(C(=O)N2CCCC[C@H]2CNC(=O)c2cccc3occc23)c(-c2ccc(F)cc2)s1 [SB-649868] |  | 8.5 nM |  |  |  |
| COc1ccc(OC[C@@]2(c3ccccc3)C[C@H]2C(=O)Nc2ccccc2)cc1OC | 7.2 nM | 7.2 nM | 0.6 | 2 µM (≈ 0.807 µg/mL) |  |
| COc1ccc(OC[C@@]2(c3ccccc3)C[C@H]2C(=O)N2CCCc3ccccc32)cc1OC | > 10000 nM | > 10000 nM |  |  |  |
| COc1ccc(OC[C@@]2(c3ccccc3)C[C@H]2C(=O)c2ccccc2)cc1OC | > 10000 nM | 8650 nM |  |  |  |
| COc1ccc(OC[C@@]2(c3ccccc3)C[C@H]2C(=O)Cc2ccccc2)cc1OC | > 10000 nM | > 10000 nM |  |  |  |
| COc1ccc(OC[C@@]2(c3ccccc3)C[C@H]2C(=O)Nc2ccccn2)cc1OC | 1070 nM | 36 nM | 0.9 | 32 µM (≈ 12.9 µg/mL) |  |
| COc1cccc(OC[C@@]2(c3ccccc3)C[C@H]2C(=O)Nc2ccccn2)c1 | > 10000 nM | 1330 nM |  |  |  |
| COc1ccc([C@]2(COc3ccccc3)C[C@H]2C(=O)Nc2ccccn2)cc1OC | > 10000 nM | 129 nM |  |  |  |
| COc1ccc(OC[C@@]2(c3ccccc3)C[C@H]2C(=O)N(C)c2ccccc2)cc1OC | 7540 nM | 4680 nM |  |  |  |
| COCc1ccc(OC[C@@]2(c3ccccc3)C[C@H]2C(=O)Nc2ccccn2)cc1OC | 772 nM | 3340 nM |  |  |  |
| O=C(Nc1ccccn1)[C@@H]1C[C@@]1(COc1ccccc1)c1ccccc1 | 6840 nM | 967 nM |  |  |  |
| COCc1cc(OC[C@@]2(c3ccccc3)C[C@H]2C(=O)Nc2ccccn2)ccc1OC | 747 nM | 384 nM |  |  |  |
| COc1ccc(OC[C@@]2(c3ccccc3)C[C@H]2C(=O)Nc2cccnc2)cc1OC | 206 nM | 51 nM | 3.4 |  |  |
| COc1ccc(OC[C@@]2(c3ccccc3)C[C@H]2C(=O)Nc2cc(C)on2)cc1OC | 505 nM | 28 nM |  | < 1 µM |  |
| COc1ccc(OC[C@@]2(c3ccccc3)C[C@H]2C(=O)Nc2ncc(C)s2)cc1OC | 291 nM | 35 nM | 2.4 | < 1 µM |  |
